Measurements: ChEMBL document CHEMBL2040729, “Lead optimization of 17β-HSD1 inhibitors of the (hydroxyphenyl)naphthol sulfonamide type for the treatment of endometriosis” (J Med Chem, 2012)
Activity calls are given as the source filed them. No cut-off for these calls is given here.

What was measured:
[1] = target: T1, 17-beta-hydroxysteroid dehydrogenase type 1 (Mus musculus) (UniProt P51656); experiment: Inhibition of mouse liver cytosolic 17betaHSD1 using [3H]E1 as substrate
T1 sequence (whole entry): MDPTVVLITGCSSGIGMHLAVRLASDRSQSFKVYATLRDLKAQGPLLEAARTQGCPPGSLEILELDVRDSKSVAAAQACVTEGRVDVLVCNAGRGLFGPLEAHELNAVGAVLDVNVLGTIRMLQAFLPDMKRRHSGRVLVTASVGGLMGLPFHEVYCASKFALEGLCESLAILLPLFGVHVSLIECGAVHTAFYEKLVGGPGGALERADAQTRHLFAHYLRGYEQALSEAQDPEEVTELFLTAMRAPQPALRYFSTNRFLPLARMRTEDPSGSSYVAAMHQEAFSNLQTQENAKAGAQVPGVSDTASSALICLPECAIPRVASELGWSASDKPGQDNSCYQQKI

[2] = target: T2, 17-beta-hydroxysteroid dehydrogenase type 1 (Homo sapiens, UniProt P14061); experiment: Inhibition of human placenta cytosolic 17betaHSD1 using [3H]E1 as substrate after 10 mins by radioflow detection assay
T2 sequence (P14061 whole entry): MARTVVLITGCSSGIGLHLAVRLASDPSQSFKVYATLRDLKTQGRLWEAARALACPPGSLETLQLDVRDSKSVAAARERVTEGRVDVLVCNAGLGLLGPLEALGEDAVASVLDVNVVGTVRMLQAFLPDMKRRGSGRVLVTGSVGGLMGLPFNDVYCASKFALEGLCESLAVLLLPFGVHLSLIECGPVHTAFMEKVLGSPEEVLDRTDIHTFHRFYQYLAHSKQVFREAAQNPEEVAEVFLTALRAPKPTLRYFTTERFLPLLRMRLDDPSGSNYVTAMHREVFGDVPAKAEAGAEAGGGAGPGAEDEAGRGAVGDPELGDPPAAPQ
Procedure, shortened: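 Cytosolic 17β-HSD1 from fresh human placenta, obtained by ammonium sulfate precipitation. Incubated at 37 °C in 50 mM phosphate buffer with 20% glycerol and EDTA, with NADH 500 μM and compound (DMSO 1% final). Started with unlabeled + [3H]-E1 (500 nM final), stopped after 10 min with HgCl2, ether-extracted. E1/E2 quantified by radioflow HPLC as % conversion. At least three independent experiments.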

[3] = target: T3, Estrogen receptor (Homo sapiens) (UniProt P03372); experiment: Relative binding affinity to human recombinant ERalpha receptor using [3H]E2 as substrate after 1 hr by liquid scintillation counting relative to E2
T3 sequence (whole entry): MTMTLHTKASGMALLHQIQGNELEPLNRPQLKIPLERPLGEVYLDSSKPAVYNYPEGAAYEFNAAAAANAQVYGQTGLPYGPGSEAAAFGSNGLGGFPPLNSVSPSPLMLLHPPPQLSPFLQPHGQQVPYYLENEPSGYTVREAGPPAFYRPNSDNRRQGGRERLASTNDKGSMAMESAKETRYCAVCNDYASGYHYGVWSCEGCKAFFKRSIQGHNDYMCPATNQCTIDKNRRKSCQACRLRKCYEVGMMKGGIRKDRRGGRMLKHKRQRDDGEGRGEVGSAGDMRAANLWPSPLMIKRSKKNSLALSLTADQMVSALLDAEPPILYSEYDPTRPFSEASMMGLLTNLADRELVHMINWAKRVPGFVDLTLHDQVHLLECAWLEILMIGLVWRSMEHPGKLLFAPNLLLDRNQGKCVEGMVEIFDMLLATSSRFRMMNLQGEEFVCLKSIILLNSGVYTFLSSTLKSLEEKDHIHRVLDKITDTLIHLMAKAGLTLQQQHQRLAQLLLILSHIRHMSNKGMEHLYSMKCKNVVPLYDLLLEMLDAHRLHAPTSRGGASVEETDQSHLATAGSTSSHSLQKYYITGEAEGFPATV
Procedure, shortened: (§1)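 Recombinant human ERα or ERβ (0.25 pmol) incubated 1 h at rt with [3H]-E2 (10 nM) and compound in DMSO (5% final). Nonspecific binding defined with diethylstilbestrol 10 μM. Bound complex captured on hydroxyapatite, washed, resuspended in ethanol, counted by liquid scintillation. Concentrations displacing 50% of bound label compared with E2, which is set at 100%.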

[4] = target: T4, Estradiol 17-beta-dehydrogenase 2 (Mus musculus) (UniProt P51658); experiment: Inhibition of mouse liver microsomal 17betaHSD2 using [3H]E2 as substrate
T4 sequence (whole entry): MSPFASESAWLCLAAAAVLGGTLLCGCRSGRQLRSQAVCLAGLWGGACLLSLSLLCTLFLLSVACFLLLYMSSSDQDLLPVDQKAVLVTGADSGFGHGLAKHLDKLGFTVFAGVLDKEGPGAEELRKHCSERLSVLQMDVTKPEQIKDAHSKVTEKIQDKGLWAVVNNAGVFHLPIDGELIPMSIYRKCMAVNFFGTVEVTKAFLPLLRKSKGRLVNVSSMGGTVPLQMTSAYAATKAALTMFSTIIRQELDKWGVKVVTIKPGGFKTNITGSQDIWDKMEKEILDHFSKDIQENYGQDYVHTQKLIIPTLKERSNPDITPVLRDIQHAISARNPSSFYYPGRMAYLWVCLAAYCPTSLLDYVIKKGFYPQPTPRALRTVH

[5] = target: T5, 17-beta-hydroxysteroid dehydrogenase type 1 (Homo sapiens) (UniProt P14061); experiment: Inhibition of human placenta cytosolic 17betaHSD1 using [3H]E1 as substrate at 10 nM after 10 mins by radioflow detection assay
T5 sequence (whole entry): T2 sequence (P14061 whole entry)

[6] = target: T6, 17-beta-hydroxysteroid dehydrogenase type 2 (Homo sapiens, UniProt P37059); experiment: Inhibition of human placenta microsomal 17betaHSD2 using [3H]E2 as substrate after 20 mins by radioflow detection assay
T6 sequence (P37059 whole entry): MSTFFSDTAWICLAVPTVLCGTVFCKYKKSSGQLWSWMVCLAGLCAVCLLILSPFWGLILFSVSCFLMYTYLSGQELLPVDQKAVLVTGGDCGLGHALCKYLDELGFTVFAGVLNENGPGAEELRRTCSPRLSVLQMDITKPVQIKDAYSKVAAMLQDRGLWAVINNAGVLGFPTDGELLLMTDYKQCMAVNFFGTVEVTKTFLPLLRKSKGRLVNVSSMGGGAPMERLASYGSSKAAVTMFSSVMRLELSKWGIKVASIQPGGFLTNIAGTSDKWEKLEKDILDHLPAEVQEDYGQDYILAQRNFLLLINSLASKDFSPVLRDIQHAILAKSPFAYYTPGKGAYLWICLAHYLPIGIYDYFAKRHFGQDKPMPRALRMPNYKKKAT
Procedure, shortened: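 Microsomal (pellet) fraction of fresh human placenta incubated with NAD+ 1500 μM, compound, and unlabeled + [3H]-E2 (500 nM final) for 20 min at 37 °C. Stopped with 1 mM HgCl2, ether-extracted. Steroids separated by HPLC with radioflow detection, conversion computed. Mean of three determinations.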

[7] = target: Estrogen receptor beta (Homo sapiens) (UniProt Q92731); experiment: Relative binding affinity to human recombinant ERbeta receptor using [3H]E2 as substrate after 1 hr by liquid scintillation counting relative to E2; procedure, shortened: as §1
Sequence of Estrogen receptor beta (Homo sapiens) (Q92731 whole entry): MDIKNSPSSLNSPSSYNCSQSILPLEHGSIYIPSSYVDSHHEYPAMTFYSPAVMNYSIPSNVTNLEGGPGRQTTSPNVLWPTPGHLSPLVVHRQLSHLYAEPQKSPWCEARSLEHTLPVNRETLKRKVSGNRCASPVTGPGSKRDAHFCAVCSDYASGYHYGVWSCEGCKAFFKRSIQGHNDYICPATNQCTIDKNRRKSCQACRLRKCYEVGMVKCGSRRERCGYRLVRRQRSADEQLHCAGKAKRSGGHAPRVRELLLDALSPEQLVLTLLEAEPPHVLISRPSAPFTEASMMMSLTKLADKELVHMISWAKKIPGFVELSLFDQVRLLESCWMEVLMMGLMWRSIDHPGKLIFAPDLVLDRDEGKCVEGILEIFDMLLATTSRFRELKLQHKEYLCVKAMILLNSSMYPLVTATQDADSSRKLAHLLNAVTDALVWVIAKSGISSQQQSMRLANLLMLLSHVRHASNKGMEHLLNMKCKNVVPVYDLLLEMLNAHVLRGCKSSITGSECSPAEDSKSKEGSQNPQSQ

[8] = target: T2, 17-beta-hydroxysteroid dehydrogenase type 1; experiment: Inhibition of 17betaHSD1 in human T47D cells using [3H]E1 as substrate incubated for 30 mins prior to substrate addition measured after 30 mins by radioflow detection assay; type: cell-based
Procedure, shortened: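 T47D cells kept in RPMI 1640 with 10% FCS, glutamine, insulin-zinc, pyruvate, antibiotics. Seeded at 5 × 10^5 cells/well in DMEM with FCS, switched to serum-free DMEM after 24 h. Compound added in DMSO (1% final), 30 min preincubation at 37 °C, 5% CO2. Then unlabeled + [3H]-E1 (50 nM final) for 30 min. Steroids extracted into diethylether. Mean of three determinations.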

[9] = species on record: Callithrix jacchus; experiment: Inhibition of mormoset placenta cytosolic 17betaHSD1 using [3H]E1 as substrate at 50 nM after 10 mins by radioflow detection assay
[10] = species on record: Callithrix jacchus; experiment: Inhibition of mormoset placenta microsomal 17betaHSD2 using [3H]E2 as substrate at 50 nM after 20 mins by radioflow detection assay

Compound | inhibition [1] | IC50 [2] [nM] | RBA [3] [%] | inhibition [4] | inhibition [5] [%] | IC50 [6] [nM] | RBA [7] [%] | IC50 [8] [nM] | inhibition [9] [%] | inhibition [10] [%]
N#Cc1ccccc1S(=O)(=O)Nc1cccc(-c2c(O)ccc3cc(-c4cccc(O)c4)ccc23)c1 | inactive | 14 | < 0.1 | Active | > 30 | 439 | < 0.1 | 157 | 43 | 35
O=S(=O)(Nc1cccc(-c2c(O)ccc3cc(-c4cccc(O)c4)ccc23)c1)c1ccccc1 | inactive | 15 | < 0.1 | Active | > 30 | 403 | < 0.1 | 196 | 19 | < 10
O=S(=O)(Nc1cccc(-c2c(O)ccc3cc(-c4cccc(O)c4)ccc23)c1)c1cccc(O)c1 | inactive | 14 | < 0.1 | Active | – | 999 | < 0.1 | 701 | 20 | < 10
O=S(=O)(CC(F)(F)F)Nc1cccc(-c2c(O)ccc3cc(-c4cccc(O)c4)ccc23)c1 | inactive | 32 | < 0.1 | Active | > 30 | 1210 | < 0.1 | 246 | 17 | 32
